# From ChEMBL document CHEMBL3856258, “Phosphonate-based irreversible inhibitors of human γ-glutamyl transpeptidase (GGT). GGsTop is a non-toxic and highly selective inhibitor with critical electrostatic interaction with an active-site residue Lys562 for enhanced inhibitory activity” (Bioorg Med Chem, 2016)
# Activity calls are given as the source filed them. The calls are words filed in the database; no cut-off is given here.
# Columns and labels:
# Homo sapiens = species on record: Homo sapiens; test: Irreversible inhibition of human GGT using gamma-Glu-AMC as substrate assessed as association rate constant by […] analysis
# In short: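 The enzyme source was a commercial human GGT preparation carrying bovine serum albumin as stabilizer (GGT <1% of protein). Hydrolytic activity was followed with γ-Glu-AMC as substrate. Irreversible inactivation was expressed as kon, the second-order rate constant for the inhibitor–enzyme reaction.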
# [1] = Cytotoxicity against CHL cells assessed as chromatid gap at 0.05 ug/ml preincubated for 6 hrs followed by 18 hrs incubation in fresh medium in absence of S9 fraction by Giemsa-staining-based microscopic analysis; format: toxicity, cell-based, Cricetulus griseus; details: chinese hamster
# [2] = Cytotoxicity against CHL cells assessed as structural aberrations at 0.05 ug/ml preincubated for 6 hrs followed by 18 hrs incubation in fresh medium in absence of S9 fraction by Giemsa-staining-based microscopic analysis; format: toxicity, cell-based, Cricetulus griseus; details: chinese hamster
# [3] = Cytotoxicity against CHL cells assessed as structural aberrations at 0.05 ug/ml after 24 hrs by Giemsa-staining-based microscopic analysis; format: toxicity, cell-based, Cricetulus griseus; details: chinese hamster
# [4] = Cytotoxicity against CHL cells assessed as chromatid gap at 0.05 ug/ml after 24 hrs by Giemsa-staining-based microscopic analysis; format: toxicity, cell-based, Cricetulus griseus; details: chinese hamster
# [5] = Cytotoxicity against CHL cells assessed as number of cells with numerical aberrations at 0.05 ug/ml after 24 hrs by Giemsa staining-based microscopic analysis relative to control; format: toxicity, cell-based, Cricetulus griseus; details: chinese hamster
# [6] = Cytotoxicity against CHL cells assessed as number of cells with numerical aberrations at 0.05 ug/ml preincubated for 6 hrs followed by 18 hrs incubation in fresh medium in absence of S9 fraction by Giemsa-staining-based microscopic analysis relative to control; format: toxicity, cell-based, Cricetulus griseus; details: chinese hamster
# Escherichia coli K-12 = test: Irreversible inhibition of Escherichia coli K-12 SH642 GGT using gamma-Glu-AMC as substrate assessed as association rate constant by […] analysis
# In short: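 GGT was purified from the periplasmic fraction of recombinant E. coli K-12 SH642. Hydrolytic activity was followed with γ-Glu-AMC as substrate. Irreversible inactivation was expressed as kon, the second-order rate constant for the inhibitor–enzyme reaction.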
# [7] = Cytotoxicity against CHL cells assessed as chromatid gap at 20 ug/ml preincubated for 6 hrs followed by 18 hrs incubation in fresh medium in presence of S9 fraction by Giemsa-staining-based microscopic analysis; format: toxicity, cell-based, Cricetulus griseus; details: chinese hamster
# [8] = Cytotoxicity against CHL cells assessed as number of cells with numerical aberrations at 20 ug/ml preincubated for 6 hrs followed by 18 hrs incubation in fresh medium in presence of S9 fraction by Giemsa staining-based microscopic analysis relative to control; format: toxicity, cell-based, Cricetulus griseus; details: chinese hamster
# [9] = Cytotoxicity against CHL cells assessed as structural aberrations at 20 ug/ml preincubated for 6 hrs followed by 18 hrs incubation in fresh medium in presence of S9 fraction by Giemsa-staining-based microscopic analysis; format: toxicity, cell-based, Cricetulus griseus; details: chinese hamster
# Salmonella typhimurium [10] = test: Genotoxicity in Salmonella typhimurium TA98 assessed as number of revertant colonies per plate at 1 ug/plate after 20 mins in absence of S9 fraction by Ames test (reference value: 21); format: toxicity, organism-based; details: salmonella enterica subsp. enterica serovar typhimurium
# Salmonella typhimurium [11] = test: Genotoxicity in Salmonella typhimurium TA1537 assessed as number of revertant colonies per plate at 80 ug/plate after 20 mins in absence of S9 fraction by Ames test (reference value: 9); format: toxicity, organism-based; details: salmonella enterica subsp. enterica serovar typhimurium
# [12] = Hydrolytic stability of the compound in D2O assessed as formation of monomethyl phosphonate and phenol at 23 degC up to 28 days by 31P NMR spectroscopy; format: physicochemical; details: 672 h
# Escherichia coli [13] = test: Inhibition of glutaminase activity of Escherichia coli asparagine synthetase B at 0.1 mM using L-glutamine as substrate after 30 to 120 mins in presence of L-glutamate dehydrogenase and NAD+
# In short: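 Enzyme (60 µg) preincubated at 30 °C with inhibitor in 100 mM Tris-HCl pH 7.5, 8 mM MgCl2, 100 mM NaCl, 0.5 mM DTT. Aliquots taken at 30 and 120 min. Glutaminase reaction: 100 mM EPPS pH 8, 20 mM L-Gln, 37 °C for 10 min, then TCA quench. Glutamate read as NADH via glutamate dehydrogenase in glycine–hydrazine pH 9 with ADP and NAD+.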
# Salmonella typhimurium [14] = test: Genotoxicity in Salmonella typhimurium TA98 assessed as number of revertant colonies per plate at 0.5 ug/plate after 20 mins in presence of S9 fraction by Ames test (reference value: 26); format: toxicity, organism-based; details: salmonella enterica subsp. enterica serovar typhimurium
# Escherichia coli [15] = test: Genotoxicity in Escherichia coli WP2uvrA assessed as number of revertant colonies per plate at 10 ug/plate after 20 mins in presence of S9 fraction by Ames test (reference value: 26); format: toxicity; details: s9, 20 min
# Salmonella typhimurium [16] = test: Genotoxicity in Salmonella typhimurium TA1535 assessed as number of revertant colonies per plate at 2 ug/plate after 20 mins in presence of S9 fraction by Ames test (reference value: 13); format: toxicity, organism-based; details: salmonella enterica subsp. enterica serovar typhimurium
# Salmonella typhimurium [17] = test: Genotoxicity in Salmonella typhimurium TA1537 assessed as number of revertant colonies per plate at 2 ug/plate after 20 mins in presence of S9 fraction by Ames test (reference value: 15); format: toxicity, organism-based; details: salmonella enterica subsp. enterica serovar typhimurium
# Salmonella typhimurium [18] = test: Genotoxicity in Salmonella typhimurium TA100 assessed as number of revertant colonies per plate at 1 ug/plate after 20 mins in presence of S9 fraction by Ames test (reference value: 142); format: toxicity, organism-based; details: salmonella enterica subsp. enterica serovar typhimurium
# [19] = Hydrolytic stability of the compound in D2O assessed as formation of monomethyl phosphonate and phenol at 23 degC after 28 days by 31P NMR spectroscopy; format: physicochemical; details: 672 h
SMILES,K (Homo sapiens) [M⁻¹ s⁻¹],K (Escherichia coli K-12) [M⁻¹ s⁻¹],other results
NC(CCP(=O)(Oc1ccccc1)Oc1cccc(CC(=O)O)c1)C(=O)O (mixture of isomers),40,–,–
CO[C@@]12[C@H](COC(N)=O)C3=C(C(=O)C(C)=C(N)C3=O)N1C[C@@H]1N[C@@H]12 [MITOMYCIN],–,–,Activity [1]: 3%; Activity [2]: 40%; Activity [3]: 40%; Activity [4]: 0%; Activity [5]: 0%; Activity [6]: 2%
COP(=O)(CCC(N)C(=O)O)Oc1cccc(CC(N)=O)c1 (mixture of isomers),1.9,400,–
CCOC(=O)Cc1cccc(OP(=O)(CCC(N)C(=O)O)OC)c1 (mixture of isomers),1.2,120,–
COP(=O)(CCC(N)C(=O)O)Oc1ccccc1 (stereo not drawn),0.4,120,–
COP(=O)(CCC(N)C(=O)O)Oc1ccc(C(=O)O)cc1 (mixture of isomers),5.2,3200,–
c1ccc2c(c1)cc1ccc3cccc4ccc2c1c34 [BENZO[DEF]CHRYSENE],–,–,Activity [7]: 6%; Activity [8]: 1%; Activity [9]: 46%
O=[N+]([O-])c1ccc2c(c1)Cc1ccccc1-2 [2-NITROFLUORENE],–,–,Activity (Salmonella typhimurium [10]): 442
Nc1c2ccccc2nc2ccccc12 [AMINACRINE],–,–,Activity (Salmonella typhimurium [11]): 320
COP(=O)(CCC(N)C(=O)O)Oc1ccc(CC(=O)O)cc1 (stereo not drawn),0.33,210,Stability [12]: Stable
NC(CCP(=O)(Oc1ccccc1)Oc1ccccc1)C(=O)O (racemic),0.41,27.8,–
N[C@H](C(=O)O)[C@@H]1CC(Cl)=NO1,–,–,inhibition (Escherichia coli [13]): Active
Nc1ccc2cc3ccccc3cc2c1 [2-AMINOANTHRACENE],–,–,Activity (Salmonella typhimurium [14]): 421; Activity (Escherichia coli [15]): 495; Activity (Salmonella typhimurium [16]): 299; Activity (Salmonella typhimurium [17]): 154; Activity (Salmonella typhimurium [18]): 694
COP(=O)(CCC(N)C(=O)O)Oc1cccc(CCC(=O)O)c1 (mixture of isomers),7.7,71,–
COP(=O)(CCC(N)C(=O)O)Oc1cccc(C(=O)O)c1 (mixture of isomers),1.6,450,–
COP(=O)(CCC(N)C(=O)O)Oc1cccc([N+](=O)[O-])c1 (mixture of isomers),49,5100,Stability [19]: Unstable
